For assay [1], the system named is CHO. The assay can be described thus: Agonist activity at human alpha1L-adrenoceptor expressed in CHO cells co-expressing CRELD1alpha assessed as induction of calcium mobilization after 60 mins by fluorometric imaging plate reader assay relative to control noradrenaline. It counts as cell-based. The method, boiled down:
(§1)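 CHO cells (α1L-dominant) expressing human α1A-AR plus human CRELD1α were plated and grown overnight at 37°C under CO2. Cells were loaded with Calcium 5 indicator dye for 60 min at 37°C, then calcium influx was read by FLIPR. Activity is expressed as EC50 relative to the noradrenaline EC50.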
On the technique in general: A change in cytosolic calcium serves as a functional read-out for many receptors and channels.

The next assay is filed under the species Rattus norvegicus. The assay can be described thus: Agonist activity at alpha1L-adrenoceptor in Wistar rat isolated bladder neck assessed as induction of muscle contraction. The method, boiled down:
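Male Wistar rats anaesthetised with sodium pentobarbital (50 mg/kg) and killed. Bladder neck was isolated and cleaned in modified Krebs-Henseleit solution gassed with 95% O2/5% CO2. Strips were mounted in organ baths of the same solution at 37°C. Contraction was recorded across increasing doses, with noradrenaline as reference agonist.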

In assay [2] the test system is CHO. The assay can be described thus: (§2) Agonist activity at human alpha1L-adrenoceptor expressed in CHO cells co-expressing CRELD1alpha assessed as induction of calcium mobilization after 60 mins by fluorometric imaging plate reader assay. It counts as cell-based. The method, boiled down: as §1
Assay [3] can be described thus: as §2. Type of assay: cell-based. The note with it: 1 h. The method in brief:
as §1

What is called pEC50 is the EC50 on a negative log10 scale, so that one unit is a factor of ten.

pEC50: −log10 of the molar value.

As for `CC(C)c1cc(Cl)cc2c1CCC2C1=NCCN1` (stereo not given), in the assay on CHO [1], the Ratio is 0.08.

As to `CC(C)c1cc(Cl)cc2c1NCCC2C1=NCCN1` (stereo not given), the Activity entry in the assay listed under Rattus norvegicus was “Dose-dependent effect”. Moreover, the Ratio in the assay with CHO [1] came to 0.0028.

Take `CC1(C)CCc2c(CC3=NCCN3)cc(Cl)cc21`: the Ratio with CHO [1] was 0.12. Same read-out and setting: to `Cc1c(CC2=NCCN2)cc(Cl)cc1C(C)C` belongs 0.043.

Consider `CC(C)c1cc(Cl)cc2c1OCCC2C1=NCCN1` (stereo not given), for which the Ratio with CHO [1] came to 0.014. On to `Cc1c(CC2=NCCN2)cccc1C(C)C`, for which the Activity in the assay with CHO [2] is 36%. Take `Clc1cc(CC2=NCCN2)c2c(c1)C1(CCO2)CC1`: the Ratio in the assay with CHO [1] amounted to 0.088. On the same count and under the same terms, to `CC1CCCc2c(CC3=NCCN3)cc(Cl)cc21` (stereo not given) belongs 0.063. For `NC[C@H](O)c1ccc(O)c(O)c1`, the pEC50 in assay [3] is 5.99. Regarding `Clc1cc(CC2=NCCN2)c2c(c1)C1(CCC2)CC1`, in the assay on CHO [1], the Ratio is 0.025.

For `CC(C)c1cc(Cl)cc2c1CCCC2C1=NCCN1` (stereo not given), the Ratio in the assay with CHO [1] was 0.024.

As for `CC(C)c1cc(Cl)cc(CC2=NCCN2)c1`, in the assay with CHO [1], the Ratio was found to be 0.52. As to `Cc1ccc(Cl)cc1CC1=NCCN1`, the Activity with CHO [2] is 0%. `CC1(C)CCCc2c(CC3=NCCN3)cc(Cl)cc21`: the Ratio in the assay on CHO [1] was determined as 0.028.

The record behind these values is ChEMBL document CHEMBL3600326, “Discovery of potent α1L-adrenoceptor agonists: Design and synthesis of bicyclic derivatives” (Bioorg Med Chem Lett, 2015).
